# CXCR6 inh: blocks human CXCR6 beta-arrestin recruitment; inhibition, % at 20 µM; CHO-K1 PathHunter CXCR6 beta-arrestin, luminescence; actives 0.36% (n = 360,000); in the data active = inhibition above about 34%, passing the limit was not always enough;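 also: antagonist mode with CXCL16 agonist at 10 nM final; 0% = 10 nM CXCL16 with DMSO and 100% = unstimulated wells without agonist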
# HTR2A ag: agonists of mouse serotonin 5-HT2A receptor (HTR2A); P35363; CHO-K1 mHTR2A beta-arrestin complementation, luminescence; percent of 30 µM serotonin response; activation, % at 7.6 µM; actives 0.66% (n = 360,000); AID 624169;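 active = activation above a run cutoff, the mean activation of all tested compounds plus 3 SD, cut at about 14% in these data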;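 also: 0% = plate median of compound wells and 100% = 30 µM serotonin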
# CCR6 antagonist: CCR6 (human) receptor antagonism | CHO-K1 CCR6 PathHunter beta-arrestin, luminescence, CCL20-stimulated | inhibition, % at 20 µM | actives 0.49% (n = 340,000) | AID 493098;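 active = compounds whose inhibition of the agonist-driven luminescence signal at 20 µM reaches about 50%, limit read from the data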;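 also: cells stimulated with CCL20 at 14 nM final; plate controls were DMSO with CCL20 for no effect and DMSO without agonist for full effect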
# EBI2 block: antagonists of human EBI2 receptor; EBI2 beta-arrestin recruitment, luminescence, 7a,25-OHC stimulated; inhibition, % at 5 µM; AID 651636; P32249; actives 0.81% (n = 360,000); in the data active = inhibition above about 38%;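 also: enzyme fragment complementation signal reports receptor beta-arrestin coupling in cells; 0% = agonist plus DMSO wells and 100% = wells without agonist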
# Target sequence (P32249 whole entry, looked up, the tested form may be a part): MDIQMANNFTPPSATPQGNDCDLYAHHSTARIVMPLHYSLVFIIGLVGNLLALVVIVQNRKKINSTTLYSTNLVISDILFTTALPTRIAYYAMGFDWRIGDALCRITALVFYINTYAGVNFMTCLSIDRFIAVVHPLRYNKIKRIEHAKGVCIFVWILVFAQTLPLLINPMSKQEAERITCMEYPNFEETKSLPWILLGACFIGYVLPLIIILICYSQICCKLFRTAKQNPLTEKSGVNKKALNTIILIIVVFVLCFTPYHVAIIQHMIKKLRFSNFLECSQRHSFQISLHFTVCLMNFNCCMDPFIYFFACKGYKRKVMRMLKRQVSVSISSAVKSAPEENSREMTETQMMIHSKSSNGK
# APJ antagonist: antagonists of human APJ apelin receptor. P35414. CHO-K1 APJ beta-arrestin complementation, luminescence. inhibition, % at 20 µM. actives 0.32% (n = 330,000);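 active = inhibition above about 40% at 20 µM, limit read from the data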;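 also: cells challenged with 10 nM apelin-13 agonist together with compound; plate controls were apelin-13 plus DMSO wells for no effect and DMSO wells lacking apelin-13 for full effect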
# APJ ag: APJ receptor agonism | CHO-K1 APJ PathHunter beta-arrestin, luminescence; 0% DMSO wells, 100% apelin | AID 2520 | activation, % at 20 µM | actives 0.11% (n = 330,000) | P35414;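 active = activation more than six SD over the plate average, tested at 20 µM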;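 also: 0% = DMSO alone and 100% = apelin-13 at 10 nM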
#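 assay system = CHO-K1 APJ beta-arrestin complementation cell line | input = cell density 1000 per well | dosing = compound 20 µM once, DMSO 1% | timing = compound 90 min 25 °C, reagent 1 h | measured by = luminescence from split beta-galactosidase complementation, Galacton Star/Emerald II substrate | read-out basis = APJ agonist activity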
# MOR ag counter: counter-screen for mouse HTR2A agonists: human mu opioid receptor agonists; actives 5.3% (n = 2,300); shares compounds with HTR2A ag; U2OS OPRM1 beta-arrestin PathHunter, luminescence; DMSO 0%, DAMGO 9.3 µM 100%; activation, % at 9.3 µM;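 active = mean activation above the mean of DMSO-only wells plus 3 SD, cut at about 0.5% in these data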
# HTR2A ag conf: confirmation of mouse HTR2A serotonin receptor agonists | AID 624381 | shares compounds with HTR2A ag | activation, % at 7.6 µM | actives 19% (n = 2,300) | CHO-K1 PathHunter beta-arrestin recruitment, luminescence; DMSO 0%, 30 µM serotonin 100%;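 active = mean activation across triplicates above the hit threshold derived in the original primary screen, cut at about 15% in these data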
# * = called active by the depositor; nt = no result shown. Hits are enriched below; roughly 2.1% of the tested compounds scored in any of these assays.
SMILES,CXCR6 inh,HTR2A ag,CCR6 antagonist,EBI2 block,APJ antagonist,APJ ag,MOR ag counter,HTR2A ag conf
O=C(OCc1cnc(Cl)s1)c1ccccc1Cl,-17,-5,3,-11,4,0,nt,nt
CNC(=O)c1c(NC(=O)CCS(=O)(=O)c2ccc(C)cc2)sc2c1CCN(C(=O)OC)C2,2,-1,0,4,23,-2,nt,nt
Cc1ccc(C(=O)Nc2nc3n(n2)C(c2ccccc2)CC(=O)N3)cc1 (configuration not stated),3,-1,11,-6,21,-2,nt,nt
C#CCNC(=O)c1ccc2sc([C@@H]3O[C@H](CO)[C@H](O)[C@H](O)[C@H]3O)nc2c1,8,-5,nt,-1,nt,nt,nt,nt
COc1cccc(CN2CCN(c3ncccn3)CC2)c1OC,8,25*,8,8,12,-6,-1,81*
O=C(c1ccc(-n2cncn2)c([N+](=O)[O-])c1)N1CCN(S(=O)(=O)c2ccccc2Br)CC1,-14,-3,-4,14,-20,5,nt,nt
COCC1CCCCN1C(=O)c1cc(COc2ccc3ncccc3c2)on1 (configuration not stated),-14,20*,12,2,1,1,0,0
COc1cccc(-c2nc(NCC3CCCO3)c3ccccc3n2)c1O (configuration not stated),1,32*,5,-21,-21,2,0,15*
CCn1c(=O)n(CC)c2cc(N3CCCC3)c(NC(=O)c3ccccc3F)cc21,-9,4,14,9,18,-3,nt,nt
CN(NC(=O)C(=O)NCc1ccco1)C(=O)Nc1ccc(Cl)cc1,-3,0,nt,9,nt,nt,nt,nt
COc1cc(/C=N/NS(=O)(=O)c2ccc(C)c([N+](=O)[O-])c2)ccc1O,10,-4,6,-1,24,1,nt,nt
Clc1ccc(/C=N/NC2=Nc3cccc4cccc2c34)cc1,2,15*,11,29,0,-1,0,2
Cc1cc(NS(=O)(=O)c2ccc(NC(=O)c3ccccc3F)cc2)no1,11,4,12,0,-1,-1,nt,nt
COc1ccccc1NC(=S)N(CCc1c(C)[nH]c2ccccc12)Cc1cccs1,6,16*,4,7,16,-1,-1,-5
CC(C)CCNC(=O)c1cc(-c2cccs2)nc2ccccc12,0,7,8,-8,1,6,nt,nt
N#Cc1ccccc1OCC(=O)NC(N)=O,-3,0,10,1,3,1,nt,nt
CC1=CC(=O)c2ccccc2C1=O,5,5,16,-10,-14,9,nt,nt
CC(C)(C)C1CCC(OCC(O)CN2CCN(c3ccccn3)CC2)CC1 (configuration not stated),6,18*,3,1,-19,-2,0,94*
Cc1cc(C)c(N=C2C(=O)Nc3ccccc32)c(C)c1,16,0,15,-9,27,-4,nt,nt
CC(C)Sc1cc(N2CCOCC2)nc(-c2ccc(Cl)cc2)n1,-2,14*,-11,-9,6,-2,0,9
Cc1ccc(S(=O)(=O)n2cccc2C)cc1,-6,-3,13,1,2,-1,nt,nt
CCCCCC(=O)N1C[C@H](n2cc(-c3ccc(F)cc3)nn2)[C@@H](O)C[C@@H]1c1ccc(C)cc1,2,23*,nt,21,nt,nt,0,0
O=C(N/N=C/c1ccccc1Cl)C1CC1,-4,15*,8,2,-1,3,0,-5
O=C(c1ccc(CS(=O)c2cccc(Cl)c2)o1)N1CCOCC1 (configuration not stated),-8,18*,5,-7,17,-4,-1,-2
O=C(Cn1nc(-c2cccc(Cl)c2)ccc1=O)NCC1COCCO1 (configuration not stated),-10,3,-7,0,7,-2,nt,nt
SMILES,CXCR6 inh,HTR2A ag,CCR6 antagonist,EBI2 block,APJ antagonist,APJ ag,MOR ag counter,HTR2A ag conf
CC1(C)c2[nH]c3ccccc3c2C[C@@H]2C(=O)N(c3cc(F)ccc3F)C(=O)N21,0,7,7,11,-67,1,nt,nt
N#Cc1c(N)n(-c2ccc(N)cc2)c2nc3ccccc3nc12,2,-5,12,-6,5,-3,nt,nt
CCN(CC(=O)Nc1ccc(C#N)cc1)CC(=O)Nc1ccc2c(c1)OCCO2,0,-4,nt,-2,nt,nt,nt,nt
C#CCOC(=O)CCCC(=O)Nc1ccccc1OC,2,18*,-4,-1,-3,0,0,0
COc1ccc(N2CCN(c3cc(=O)n(Cc4ccc(F)cc4)c(=O)[nH]3)CC2)cc1,-2,16*,-2,0,12,-1,-1,-1
CCNC(=S)N=Nc1c(O)[nH]c2ccc([N+](=O)[O-])cc12,21,3,42,10,38,-5,nt,nt
COc1ccc([N+](=O)[O-])cc1NC(=O)C(C)OC(=O)Cn1[nH]c(=O)c2ccccc2c1=O (configuration not stated),5,0,1,2,24,0,nt,nt
O=C(c1ccco1)N1CCN(c2nc3ccsc3c(=O)s2)CC1,2,42*,9,-2,5,-4,-1,9
C#C[C@]1(O)CCC2C3CCC4=CC(=O)CC[C@@H]4C3CC[C@@]21C (some centres not stated),0,15*,3,2,-1,-1,-1,4
CN(C)C(=O)c1snnc1-c1ccccc1,5,18*,2,0,-28,-2,0,-2
CC(OC(=O)c1ccc(Cl)cc1)C(=O)NCC1CCCCC1 (configuration not stated),6,5,16,-1,-3,-3,nt,nt
N#Cc1ccccc1C[C@H](N)C(=O)NC[C@H]1O[C@@H](n2ccc(N)nc2=O)[C@H](O)[C@@H]1O,2,29*,nt,-2,nt,nt,0,-3
OCCNc1nc2ccccc2nc1NCCO,-1,23*,-3,4,3,-1,0,1
Cc1ccc2nc(/C(C#N)=C\c3ccc(N4CCOCC4)o3)[nH]c2c1,14,0,21,6,9,0,nt,nt
Cc1ccc2nc(-c3ccc(NC(=O)CN4CCN(C(=O)c5ccco5)CC4)cc3)sc2c1,16,15*,20,12,19,2,0,60*

# Source: PubChem BioAssay (several laboratories)
